Measurements from article PMC9097201 (ACS Omega, 2022).
Where a SMILES comes first, the peptide text is derived from it. [ ]: non-standard residue; d: D form. Nle = CCCC[C@H](N)C(=O)O; Dab = NCC[C@H](N)C(=O)O

Columns and labels:
[1] = test system: human embryonic lungs (L132) cell lines; assay: Cell viability; type: cell-based; details: L132 cells, 100 μM peptide, 4 h, absorbance 570 nm, triplicate
[2] = test system: trypsin, chymotrypsin, and proteinase K; assay: Proteolytic stability assay; type: in vitro ADME; details: reaction mixture post-incubation with enzyme cocktail, ESI-MS positive mode
In short: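 Test compound (10 mM) was incubated with a 1:1:1 trypsin/chymotrypsin/proteinase K mixture (0.3 mg/mL) at 37 °C for 0–6 h. Enzymes were inactivated with an equal volume of acetonitrile containing 1% TFA for 15 min at 4 °C. The post-incubation reaction mixture was analysed by ESI-MS for intact peptide.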

CCCC[C@H](NC(=O)[C@H](CCN)NC(=O)[C@H](CCN)NC(=O)[C@H](CCCC)NC(=O)[C@H](Cc1c[nH]c2ccccc12)NC(=O)[C@H](CCN)NC(=O)[C@@H](N)CCCC)C(N)=O [P36, Nle-Dab-Trp-Nle-Dab-Dab-Nle-CONH2] (H-[Nle][Dab]W[Nle][Dab][Dab][Nle]-NH2)
cell viability (MTT) [1]: ~90% | chemical integrity after protease incubation (ESI-MS) [2]: contained only intact P36
